The source made the active and inactive calls. The rule behind the calls is not given here.
How the values were obtained:
[1] = target: DNA topoisomerase 2-alpha (Homo sapiens) (UniProt P11388); assay: Inhibition of human DNA topoisomerase 2 at 200 uM relative to control
[2] = target: T1, DNA topoisomerase 1 (Homo sapiens) (UniProt P11387); assay: Inhibition of human DNA topoisomerase 1 at 200 uM relative to control
T1 sequence (whole entry): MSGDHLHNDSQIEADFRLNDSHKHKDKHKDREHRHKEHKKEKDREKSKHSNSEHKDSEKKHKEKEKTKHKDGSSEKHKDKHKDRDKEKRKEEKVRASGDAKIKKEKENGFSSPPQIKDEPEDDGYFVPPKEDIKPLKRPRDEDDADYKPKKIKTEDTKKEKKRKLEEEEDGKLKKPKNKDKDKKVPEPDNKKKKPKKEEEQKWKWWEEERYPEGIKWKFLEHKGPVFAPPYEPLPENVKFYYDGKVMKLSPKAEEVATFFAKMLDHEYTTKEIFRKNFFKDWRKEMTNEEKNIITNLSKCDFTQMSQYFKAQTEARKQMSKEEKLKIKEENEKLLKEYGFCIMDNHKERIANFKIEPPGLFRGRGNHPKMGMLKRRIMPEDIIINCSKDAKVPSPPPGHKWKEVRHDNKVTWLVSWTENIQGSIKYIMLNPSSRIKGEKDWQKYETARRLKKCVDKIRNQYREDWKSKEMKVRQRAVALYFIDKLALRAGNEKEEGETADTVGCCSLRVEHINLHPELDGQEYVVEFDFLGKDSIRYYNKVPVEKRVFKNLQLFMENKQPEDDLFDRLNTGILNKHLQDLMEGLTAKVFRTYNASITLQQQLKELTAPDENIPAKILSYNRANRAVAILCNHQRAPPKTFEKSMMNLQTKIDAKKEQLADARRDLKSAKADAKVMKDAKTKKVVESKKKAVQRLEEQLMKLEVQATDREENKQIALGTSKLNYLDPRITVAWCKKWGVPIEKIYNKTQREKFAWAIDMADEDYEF

Escherichia coli [3] = assay: Inhibition of Escherichia coli DNA topoisomerase 4 at 200 uM relative to control
Escherichia coli [4] = assay: Inhibition of Escherichia coli DNA gyrase catalytic activity at 200 uM relative to control
Summary of the method: (§1)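 E. coli gyrase was incubated with relaxed DNA, either without compound or with compound at 200 μM; titrations also used 20, 50 and 100 μM. Gel lanes included a no-enzyme control and an enzyme-without-compound control, and supercoiling was scored from the lane pattern. In the summary table, + denotes greater than 95% inhibition.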

Escherichia coli [5] = assay: Inhibition of Escherichia coli DNA topoisomerase 4 assessed as blockade of ciprofloxacin-induced pBR322 DNA cleavage at 200 uM after 10 mins by agarose gel electrophoresis
Summary of the method: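 E. coli Topo IV was incubated with plasmid DNA and ciprofloxacin with or without compound. Ciprofloxacin traps the enzyme–DNA ternary complex, and nicked and linear DNA products were scored on the gel against the supercoiled substrate.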

Escherichia coli [6] = assay: Inhibition of Escherichia coli DNA gyrase-mediated supercoiling of relaxed I-DNA after 15 mins by agarose gel electrophoresis; summary of the method: as §1
Escherichia coli [7] = assay: Inhibition of Escherichia coli DNA topoisomerase 4-mediated decatenation of kinetoplast DNA at 200 uM after 15 mins by agarose gel electrophoresis
Escherichia coli [8] = assay: Inhibition of Escherichia coli DNA topoisomerase 4-mediated relaxation of negatively supercoiled pBR322 DNA at 200 uM after 15 mins by agarose gel electrophoresis

Chain of DNA topoisomerase 2-alpha (Homo sapiens) (P11388 whole entry): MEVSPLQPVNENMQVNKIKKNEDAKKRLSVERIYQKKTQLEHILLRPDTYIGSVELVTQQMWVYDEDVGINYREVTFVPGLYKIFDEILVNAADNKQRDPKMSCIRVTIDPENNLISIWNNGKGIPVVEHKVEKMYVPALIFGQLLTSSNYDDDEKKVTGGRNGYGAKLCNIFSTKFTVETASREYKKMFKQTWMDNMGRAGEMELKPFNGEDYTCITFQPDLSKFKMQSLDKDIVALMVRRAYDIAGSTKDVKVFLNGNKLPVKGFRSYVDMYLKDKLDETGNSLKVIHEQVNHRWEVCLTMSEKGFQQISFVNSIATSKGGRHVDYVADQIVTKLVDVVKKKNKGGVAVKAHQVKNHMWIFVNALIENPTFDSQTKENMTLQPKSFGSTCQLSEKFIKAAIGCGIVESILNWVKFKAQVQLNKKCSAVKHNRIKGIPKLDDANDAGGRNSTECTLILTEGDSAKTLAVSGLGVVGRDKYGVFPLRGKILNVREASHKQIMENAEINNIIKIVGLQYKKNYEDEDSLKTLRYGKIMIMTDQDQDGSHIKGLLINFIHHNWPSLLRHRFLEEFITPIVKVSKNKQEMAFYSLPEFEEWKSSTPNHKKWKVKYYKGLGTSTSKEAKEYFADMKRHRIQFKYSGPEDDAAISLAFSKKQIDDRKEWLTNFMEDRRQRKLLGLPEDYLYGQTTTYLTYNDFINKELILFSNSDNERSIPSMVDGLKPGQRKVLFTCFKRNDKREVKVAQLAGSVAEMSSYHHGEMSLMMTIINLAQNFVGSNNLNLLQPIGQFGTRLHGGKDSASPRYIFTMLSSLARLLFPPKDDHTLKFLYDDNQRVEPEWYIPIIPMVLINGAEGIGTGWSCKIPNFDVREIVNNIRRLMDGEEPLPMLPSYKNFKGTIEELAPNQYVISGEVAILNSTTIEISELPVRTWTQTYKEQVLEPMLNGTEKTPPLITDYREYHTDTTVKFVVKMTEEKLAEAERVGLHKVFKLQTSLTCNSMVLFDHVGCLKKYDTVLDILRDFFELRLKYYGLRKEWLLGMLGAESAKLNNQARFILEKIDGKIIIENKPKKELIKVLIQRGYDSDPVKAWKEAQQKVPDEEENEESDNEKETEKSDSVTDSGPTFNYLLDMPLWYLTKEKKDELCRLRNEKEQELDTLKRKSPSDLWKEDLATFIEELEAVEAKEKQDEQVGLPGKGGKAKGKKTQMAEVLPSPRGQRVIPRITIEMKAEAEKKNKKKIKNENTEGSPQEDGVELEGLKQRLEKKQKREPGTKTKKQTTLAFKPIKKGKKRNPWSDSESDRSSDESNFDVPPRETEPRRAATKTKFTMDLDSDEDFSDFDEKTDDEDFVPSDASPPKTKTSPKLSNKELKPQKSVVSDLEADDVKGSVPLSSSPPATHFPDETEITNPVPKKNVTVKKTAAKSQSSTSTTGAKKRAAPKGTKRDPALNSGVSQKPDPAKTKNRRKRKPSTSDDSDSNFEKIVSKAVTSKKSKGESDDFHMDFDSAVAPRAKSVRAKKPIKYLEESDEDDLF

inhibition [1] | inhibition [2] | inhibition (Escherichia coli [3]) | inhibition (Escherichia coli [4]) | inhibition (Escherichia coli [5]) | inhibition (Escherichia coli [6]) | inhibition (Escherichia coli [7]) | inhibition (Escherichia coli [8]) | SMILES
inactive | inactive | inactive | inactive |  |  |  |  | O=C(NC[C@@H]1O[C@H](O[C@H]2[C@@H](O)[C@H](O[C@@H]3[C@@H](O)[C@H](NC(=O)OCc4ccccc4)C[C@H](NC(=O)OCc4ccccc4)[C@H]3O[C@H]3O[C@H](CNC(=O)OCc4ccccc4)[C@@H](O)[C@H](O)[C@H]3NC(=O)OCc3ccccc3)O[C@@H]2CO)[C@H](NC(=O)OCc2ccccc2)[C@@H](O)[C@@H]1O)OCc1ccccc1
 |  |  |  | Active | Dose-dependent effect | Active | Active | O=C(NC[C@@H]1O[C@H](O[C@H]2[C@@H](OS(=O)(=O)O)[C@H](O[C@@H]3[C@@H](OS(=O)(=O)O)[C@H](NC(=O)OCc4ccccc4)C[C@H](NC(=O)OCc4ccccc4)[C@H]3O[C@H]3O[C@H](CNC(=O)OCc4ccccc4)[C@@H](OS(=O)(=O)O)[C@H](OS(=O)(=O)O)[C@H]3NC(=O)OCc3ccccc3)O[C@@H]2COS(=O)(=O)O)[C@H](NC(=O)OCc2ccccc2)[C@@H](OS(=O)(=O)O)[C@@H]1OS(=O)(=O)O)OCc1ccccc1
inactive | inactive | inactive | inactive |  |  |  |  | O=C(Cc1ccccc1)NC[C@H]1O[C@H](O[C@H]2[C@H](O)[C@@H](O[C@H]3O[C@H](CO)[C@@H](O)[C@H](NC(=O)Cc4ccccc4)[C@H]3O)[C@H](NC(=O)Cc3ccccc3)C[C@@H]2NC(=O)Cc2ccccc2)[C@H](O)[C@@H](O)[C@@H]1O
inactive | inactive | inactive | inactive |  |  |  |  | CN(C(=O)OCc1ccccc1)[C@@H]1[C@@H](O[C@H]2O[C@H](CO)[C@@H](NC(=O)OCc3ccccc3)[C@H](O)[C@H]2O)O[C@H]2C[C@@H](NC(=O)OCc3ccccc3)[C@@H](O[C@H]3[C@H](O)[C@@H](O)[C@H](NC(=O)OCc4ccccc4)C[C@@H]3NC(=O)OCc3ccccc3)O[C@@H]2[C@@H]1O
inactive | inactive | inactive | inactive |  |  |  |  | CC(=O)NC[C@@H]1O[C@H](O[C@H]2[C@@H](O)[C@H](O[C@@H]3[C@@H](O)[C@H](NC(C)=O)C[C@H](NC(C)=O)[C@H]3O[C@H]3O[C@H](CNC(C)=O)[C@@H](O)[C@H](O)[C@H]3NC(C)=O)O[C@@H]2CO)[C@H](NC(C)=O)[C@@H](O)[C@@H]1O
inactive | inactive | inactive | inactive |  |  |  |  | O=C(NC[C@H]1O[C@H](O[C@H]2[C@H](O)[C@@H](O[C@H]3O[C@H](CO)[C@@H](O)[C@H](NC(=O)OCc4ccccc4)[C@H]3O)[C@H](NC(=O)OCc3ccccc3)C[C@@H]2NC(=O)OCc2ccccc2)[C@H](O)[C@@H](O)[C@@H]1O)OCc1ccccc1
inactive | inactive | inactive | inactive |  |  |  |  | O=C(Cc1ccccc1)NC[C@@H]1O[C@H](O[C@H]2[C@@H](O)[C@H](O[C@@H]3[C@@H](O)[C@H](NC(=O)Cc4ccccc4)C[C@H](NC(=O)Cc4ccccc4)[C@H]3O[C@H]3O[C@H](CNC(=O)Cc4ccccc4)[C@@H](O)[C@H](O)[C@H]3NC(=O)Cc3ccccc3)O[C@@H]2CO)[C@H](NC(=O)Cc2ccccc2)[C@@H](O)[C@@H]1O
 |  |  |  | Active |  |  |  | CN(C(=O)c1ccccc1)[C@@H]1[C@@H](O[C@H]2O[C@H](CO)[C@@H](NC(=O)c3ccccc3)[C@H](O)[C@H]2O)O[C@H]2C[C@@H](NC(=O)c3ccccc3)[C@@H](O[C@H]3[C@H](O)[C@@H](O)[C@H](NC(=O)c4ccccc4)C[C@@H]3NC(=O)c3ccccc3)O[C@@H]2[C@@H]1O
inactive | inactive | inactive | inactive |  |  |  |  | O=C(NC[C@H]1O[C@H](O[C@H]2[C@H](O)[C@@H](O[C@H]3O[C@H](CO)[C@@H](O)[C@H](NC(=O)c4ccccc4)[C@H]3O)[C@H](NC(=O)c3ccccc3)C[C@@H]2NC(=O)c2ccccc2)[C@H](O)[C@@H](O)[C@@H]1O)c1ccccc1

Source: ChEMBL document CHEMBL2385070, “Selective inhibition of bacterial and human topoisomerases by N-arylacyl O-sulfonated aminoglycoside derivatives” (ACS Med Chem Lett, 2013)
